# From ChEMBL document CHEMBL1921780, “Novel 3-nitro-1H-1,2,4-triazole-based aliphatic and aromatic amines as anti-chagasic agents” (J Med Chem, 2011)
# Assays:
# [1] = tested on: Leishmania donovani; test: Antileishmanial activity against Leishmania donovani MHOM-ET-67/L82 axenic amastigotes after 72 hrs by alamar blue assay; details: MHOM-ET-67/L82, 72 h
# [2] = Selectivity index, ratio of IC50 for rat L6 cells to IC50 for Trypanosoma cruzi Tulahuen C4; format: toxicity, cell-based; details: L6 cells versus Trypanosoma cruzi Tulahuen C4, read-out: Ratio IC50
# Summary of the method: (§1)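 Selectivity index is the L6 myoblast IC50 divided by the IC50 for each parasite. L. donovani was tested as axenic amastigotes. Both IC50s came from 96-well dose-response screens fitted by linear regression of sigmoidal curves.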
# [3] = tested on: Trypanosoma brucei rhodesiense; test: Antitrypanosomal activity against blood stream form of Trypanosoma brucei rhodesiense STIB 900 […] after 72 hrs by alamar blue assay; format: functional, organism-based; details: STIB 900, 72 h
# [4] = tested on: Trypanosoma cruzi; test: Antitrypanosomal activity against amastigotes of Trypanosoma cruzi Tulahuen C4 infected in rat L6 cells after 72 hrs by alamar blue assay; details: Tulahuen C4, L6, 72 h
# [5] = Selectivity index, ratio of IC50 for rat L6 cells to IC50 for Trypanosoma brucei rhodesiense STIB 900; format: toxicity, cell-based; details: L6 cells versus Trypanosoma brucei rhodesiense STIB 900, read-out: Ratio IC50
# Summary of the method: as §1
# [6] = Selectivity index, ratio of IC50 for rat L6 cells to IC50 for Leishmania donovani MHOM-ET-67/L82; format: toxicity, cell-based; details: L6 cells versus Leishmania donovani MHOM-ET-67/L82, read-out: Ratio IC50
# Summary of the method: as §1
# [7] = tested on: L6; test: Cytotoxicity against rat L6 cells after 72 hrs by alamar blue assay; format: cell-based; details: L6, 72 h
# Summary of the method: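 Run in 96-well plates with a compound dose series. T. cruzi was tested as amastigotes inside infected L6 rat skeletal myoblasts. Uninfected L6 cells were used for cytotoxicity. IC50 was obtained by linear regression from sigmoidal dose–inhibition curves.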
# [8] = Dissociation constant, pKa of the compound; format: physicochemical
# [9] = tested on: Trypanosoma cruzi; test: Ratio of benznidazole IC50 to compound IC50 for Trypanosoma cruzi Tulahuen C4 infected in rat L6 cells after 72 hrs by alamar blue assay; format: functional
IC50 [3] [µM],IC50 [4] [µM],pKa [8],Structure (SMILES),IC50 [1] [µM],selectivity ratio [2],selectivity ratio [5],selectivity ratio [6],IC50 [7] [µM],Ratio IC50 [9]
15.2,4.28,–,Cc1nc(C(F)(F)F)nc(NCCCn2ccnc2[N+](=O)[O-])c1C,20.1,> 55,> 16,> 12,> 236,–
0.882,15.6,–,O=C1C(Cl)=C(NCCCn2cnc([N+](=O)[O-])n2)C(=O)c2ccccc21,6.53,–,8,1,7.16,–
1.05,0.311,8.76,Cl.O=[N+]([O-])c1ncn(CCCNCc2ccc3ccc(Cl)cc3n2)n1,63.8,460,136,2,143,4.3
1.4,1.04,–,O=[N+]([O-])c1nccn1CCCNc1ccnc2cc(Cl)ccc12,54.4,24,18,–,24.9,–
3.46,2.1,–,Cc1nc(NCCCn2ccnc2[N+](=O)[O-])c2ccccc2n1,68.3,15,9,–,31.6,–
11.8,41.8,–,Cc1cc(NCCCCn2ccnc2[N+](=O)[O-])nc(N)n1,98.1,> 7,> 23,> 3,> 275,–
15.3,20.7,–,O=[N+]([O-])c1nccn1CCCN1CCN(Cc2ccc(C(F)(F)F)cc2)CC1,> 191,> 9,> 13,–,> 191,–
0.917,0.358,6.87,Cl.O=[N+]([O-])c1ncn(CCCN(Cc2ccc3ccc(Cl)cc3n2)Cc2ccc3ccc(Cl)cc3n2)n1,9.58,200,78,7,71.6,3.8
8.56,6.05,–,O=[N+]([O-])c1nccn1CCCNCc1ccc2cc(Br)ccc2n1,80.3,23,16,2,137,–
21.6,8.02,–,O=[N+]([O-])c1nccn1CCCN(Cc1cccc(C(F)(F)F)c1)Cc1cccc(C(F)(F)F)c1,4.27,10,4,19,79.6,–
32.3,123,–,FC(F)(F)c1cc(CNCCCCn2cncn2)cc(C(F)(F)F)c1,172,> 2,> 7,> 1,> 224,–
2.19,33.7,–,Cc1cc(NCCCn2cnc([N+](=O)[O-])n2)nc(N)n1,> 95.4,> 8,> 131,–,> 286,–
8.17,1.96,–,O=[N+]([O-])c1ncn(CCCN(Cc2cc(C(F)(F)F)cc(C(F)(F)F)c2)Cc2cc(C(F)(F)F)cc(C(F)(F)F)c2)n1,4.87,40,10,16,78.8,–
2.26,0.968,–,COc1cc2nc(Cl)nc(NCCCCn3ccnc3[N+](=O)[O-])c2cc1OC,3.63,17,7,5,16.5,–
13.8,24.5,–,O=[N+]([O-])c1nccn1CCCNCc1cc(C(F)(F)F)cc(C(F)(F)F)c1,> 69.4,6,10,< 2,140,–
0.621,30.1,–,O=C1C(Cl)=C(NCCCn2ccnc2[N+](=O)[O-])C(=O)c2ccccc21,0.516,–,6,8,3.91,–
0.134,0.151,8.84,COc1ccc2nc3cc(Cl)ccc3c(NCCCCn3cnc([N+](=O)[O-])n3)c2c1,10.2,66,74,1,9.94,–
14.2,4.67,–,O=[N+]([O-])c1nccn1CCCN(Cc1ccc2cc(Br)ccc2n1)Cc1ccc2cc(Br)ccc2n1,18.7,20,7,5,93.6,–
0.435,0.46,6.81,Cl.O=[N+]([O-])c1ncn(CCCCNc2ccnc3cccnc23)n1,> 276,208,220,–,95.8,2.9
15.5,9.67,–,O=[N+]([O-])c1nccn1CCCCNc1nc(-c2ccccc2)nc(Cl)c1-c1ccccc1,12.4,1,1,1,11.7,–
23,3.77,–,O=[N+]([O-])c1nccn1CCCN(Cc1ccc(C(F)(F)F)cc1)Cc1ccc(C(F)(F)F)cc1,6.49,> 46,> 7,> 27,> 172,–
0.601,0.926,–,O=[N+]([O-])c1nccn1CCCCNc1c2ccccc2nc2ccccc12,14.8,2,3,–,1.68,–
10.3,7.08,–,Cc1cc(NCCCn2ccnc2[N+](=O)[O-])nc(N)n1,> 95.7,> 41,> 28,–,> 287,–
2.76,3.63,–,O=[N+]([O-])c1nccn1CCCCNc1nc(-c2ccccc2)nc2ccccc12,6.17,9,12,5,32.5,–
21.8,92.1,–,Clc1ccc2c(NCCCCn3cncn3)ccnc2c1,> 298,> 3,> 14,–,> 298,–
1.87,3.51,–,O=[N+]([O-])c1nccn1CCCCNc1ccnc2cc(Cl)ccc12,39.1,19,36,2,66.8,–
0.996,0.996,–,O=[N+]([O-])c1nccn1CCNc1c2ccccc2nc2ccccc12,9.09,–,–,–,0.308,–

Structure (SMILES),IC50 [3] [µM],IC50 [4] [µM],pKa [8],IC50 [1] [µM],selectivity ratio [2],selectivity ratio [5],selectivity ratio [6],IC50 [7] [µM],Ratio IC50 [9]
Cl.O=[N+]([O-])c1ncn(CCCNc2c3ccccc3nc3ccccc23)n1,0.611,0.14,9.2,35.4,147,34,1,20.5,9.6
Nc1nc(N)nc(Nc2ccc([As]3SCC(CO)S3)cc2)n1 (stereo not drawn) [MELARSOPROL],0.01,–,–,–,–,–,–,–,–
